# APJ antagonist = blocks the human apelin receptor APJ; actives 0.32% (n = 330,000); CHO-K1 APJ beta-arrestin complementation, luminescence; AID 2521; inhibition, % at 20 µM;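 active = inhibition above about 40% at 20 µM, limit read from the data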;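 also: cells challenged with 10 nM apelin-13 agonist together with compound; plate controls were apelin-13 plus DMSO wells for no effect and DMSO wells lacking apelin-13 for full effect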
# EBI2 antag = blocks human EBI2 receptor beta-arrestin signaling; actives 0.81% (n = 360,000); P32249; EBI2 beta-arrestin recruitment, luminescence, 7a,25-OHC stimulated; AID 651636; inhibition, % at 5 µM; in the data active = inhibition above about 38%;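 also: enzyme fragment complementation signal reports receptor beta-arrestin coupling in cells; 0% = agonist plus DMSO wells and 100% = wells without agonist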
# APJ agonist = APJ receptor agonism | P35414 | CHO-K1 APJ PathHunter beta-arrestin, luminescence; 0% DMSO wells, 100% apelin | activation, % at 20 µM | actives 0.11% (n = 330,000);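 active = activation more than six SD over the plate average, tested at 20 µM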;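 also: 0% = DMSO alone and 100% = apelin-13 at 10 nM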
#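 Test system – PathHunter CHO-K1 APJ (AGTRL-1) beta-arrestin reporter cells · Input – 1000 cells/well · Compound – single test compound dose, 20 µM final, 1% DMSO · Times – compound stimulation 90 min at 25 °C, detection 60 min · Technique – beta-gal luminescence · Read-out basis – APJ–arrestin association signal · Control set – negative DMSO alone, positive Apelin-13 at 10 nM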
# CXCR6 block = blocks human CXCR6 beta-arrestin recruitment. O00574. CHO-K1 PathHunter CXCR6 beta-arrestin, luminescence. inhibition, % at 20 µM. actives 0.36% (n = 360,000). AID 602244; in the data active = inhibition above about 34%, passing the limit was not always enough;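 also: antagonist mode with CXCL16 agonist at 10 nM final; 0% = 10 nM CXCL16 with DMSO and 100% = unstimulated wells without agonist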
# Target sequence (O00574 whole entry, looked up): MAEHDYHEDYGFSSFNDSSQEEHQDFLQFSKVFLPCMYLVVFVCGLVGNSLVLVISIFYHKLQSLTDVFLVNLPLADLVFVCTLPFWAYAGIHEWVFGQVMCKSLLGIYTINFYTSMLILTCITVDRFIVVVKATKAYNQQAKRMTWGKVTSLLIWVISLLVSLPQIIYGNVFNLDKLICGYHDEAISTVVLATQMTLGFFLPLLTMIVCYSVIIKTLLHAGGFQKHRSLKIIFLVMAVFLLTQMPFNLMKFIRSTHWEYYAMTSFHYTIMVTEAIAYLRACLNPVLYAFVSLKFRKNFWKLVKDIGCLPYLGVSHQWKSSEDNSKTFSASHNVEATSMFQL
# CCR6 antagonist = CCR6 (human) receptor antagonism | inhibition, % at 20 µM | AID 493098 | actives 0.49% (n = 340,000) | P51684 | CHO-K1 CCR6 PathHunter beta-arrestin, luminescence, CCL20-stimulated;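 active = compounds whose inhibition of the agonist-driven luminescence signal at 20 µM reaches about 50%, limit read from the data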;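 also: cells stimulated with CCL20 at 14 nM final; plate controls were DMSO with CCL20 for no effect and DMSO without agonist for full effect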
# EBI2 conf = EBI2 (human) antagonism, single concentration confirmation; shares compounds with EBI2 antag; EBI2 beta-arrestin luminescence, 7a,25-OHC antagonism; inhibition, % at 5 µM; actives 29% (n = 2,400); AID 651997;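 active = inhibition of at least 50%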
# EBI2 ag = counter-screen for EBI2 antagonists: EBI2 agonist activity; shares compounds with EBI2 antag; EBI2-expressing cells, agonist mode, luminescence, 60 min; 0% vehicle, 100% 7α,25-dihydroxycholesterol control; activation, % at 5 µM; 2,400 tested, under 10 active; AID 652000;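 active = activation of at least 50%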
# bGal cs = beta-galactosidase inhibition counter-screen. purified beta-galactosidase, luminescent Galacton Star, 15 min. inhibition, % at 5 µM. shares compounds with EBI2 antag. actives 1% (n = 2,400);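 active = replicate-average signal at least 3 plate SD below neutral wells, shown as high inhibition, flagging enzyme-inhibiting false positives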;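 also: 0% = DMSO wells with enzyme and 100% = wells lacking enzyme; higher means stronger loss of beta-gal luminescence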
# Active calls of the source: *; / = not tested or not shown. In the library only some 1.5% were active in any assay of this set; here they are far more common.
SMILES,APJ antagonist,EBI2 antag,APJ agonist,CXCR6 block,CCR6 antagonist,EBI2 conf,EBI2 ag,bGal cs
C=CCNc1nc(NCCOc2ccccc2Cl)c2sc(-c3ccccc3)cc2n1,/,42*,/,12,/,31,-2,-7
COc1cc(Cl)cc(/C=C/c2ccc3ccccc3n2)c1OC(C)=O,-7,4,-6,-5,-3,/,/,/
COc1ccccc1C(=O)Nc1nc2ccccc2s1,5,6,-4,3,8,/,/,/
O=C(NCC(c1cccs1)N1CCOCC1)c1cc2ccccc2oc1=O (stereo not drawn),-10,6,-2,-9,7,/,/,/
Cc1ccc(-c2csc(N/N=C/c3ccco3)n2)cc1,0,-10,5,-8,-13,/,/,/
CC(C)c1ccc(NC(=S)Nc2ccc(OC(F)(F)F)cc2)cc1,-9,55*,-2,1,13,51*,2,3
COc1ccc(OCC(=O)N2CCN(S(=O)(=O)c3ccccc3[N+](=O)[O-])CC2)cc1,-1,83*,-1,-6,11,61*,0,-17
O=C(CCc1nc2ccccc2c(=O)[nH]1)NNC(=O)COc1ccc(Br)cc1,14,59*,-3,1,16,39,0,-7
CC1CCN(CC(O)COC2CC(C)CCC2C(C)C)CC1 (stereo not drawn),7,1,-3,-6,2,/,/,/
Cc1ccc(CNC(=O)N2CCN(S(=O)(=O)c3ccccc3)CC2)cc1,-16,56*,-3,6,14,49,3,-3
O=C(c1cc2cc(Cl)ccc2[nH]1)N1CCN(Cc2ccc3c(c2)OCO3)CC1,-20,95*,8,-25,7,85*,-1,-17
CCOC(=O)C1(Cc2ccc(OC)cc2)CCN(C(=O)CCc2cnccn2)CC1,7,-6,0,-4,-4,/,/,/
CCN1CCN(C(=O)c2cc3c(s2)-c2c(C)cccc2OC3)CC1,12,91*,-3,-1,8,78*,1,7
COc1cc(C(=O)NC(=S)Nc2ccc3oc(=O)ccc3c2)cc(OC)c1OC,13,-9,-2,2,11,/,/,/
OC(COc1ccc(Cl)cc1)CSc1ccccn1 (stereo not drawn),6,52*,-3,-7,18,32,1,3
CN1CCN(C(=O)/C=C/c2c(F)cccc2Cl)CC1,13,-6,-3,0,-11,/,/,/
COc1ccc(OC)c(/C=N/NC(=O)CCc2c(C)n[nH]c2C)c1,-2,-11,4,0,-5,/,/,/
O=C(C1CC1)N1N=C(c2ccc(Cl)cc2)CC1(O)C(F)(F)F (stereo not drawn),3,-2,-1,3,12,/,/,/
C=CCc1cccc(CNc2nc3ccccc3n2C)c1O,-13,0,0,3,0,/,/,/
CN(CC1CCCN(CCc2ccc(F)cc2)C1)C(=O)CCC(N)=O (stereo not drawn),15,-1,-5,0,-3,/,/,/
COc1ccccc1N=Cc1nc(-c2ccccc2)oc1OC(C)=O,0,-1,-3,4,5,/,/,/
CCS(=O)(=O)N1CCC(C(=O)NCc2ccc(F)cc2)CC1,-7,-9,4,-1,11,/,/,/
CCc1ccc(Oc2coc3cc(OCC(=O)Nc4cc(C)ccc4C)ccc3c2=O)cc1,15,52*,4,-5,2,11,0,-11
COc1ccc(CCN2CC(C(=O)N(C)CCOc3ccccc3)CCC2=O)cc1 (stereo not drawn),24,42,1,-7,8,/,/,/
N#Cc1ccc(C(=O)N2CCN(S(=O)(=O)c3ccc(Br)s3)CC2)cc1,-5,66*,-3,-12,1,32,1,8
SMILES,APJ antagonist,EBI2 antag,APJ agonist,CXCR6 block,CCR6 antagonist,EBI2 conf,EBI2 ag,bGal cs
CC(Oc1ccc(F)cc1)C(=O)Nc1ccc2ccccc2c1 (stereo not drawn),-7,50*,-1,-2,-2,30,1,-6
CCOC(=O)C1(Cc2ccc(OC)cc2)CCN(C(=O)c2cc3ccccc3[nH]2)CC1,-6,67*,-3,3,14,35,-1,-3
O=C1NC[C@H](CCCCN2CCN(CCC3CCCCC3)C(=O)C2=O)N(CC2CCCCC2)C1=O,/,-6,/,1,/,/,/,/
Cc1sc2ncnc(N3CCC(C(=O)NNC(=O)COc4ccc(Cl)cc4)CC3)c2c1C,/,51*,/,-7,-10,36,1,7
Cc1ccc(NC(=O)CCNS(=O)(=O)c2ccc3c(c2)c(=O)n(C)c(=O)n3C)cc1C,7,-3,-1,-1,5,/,/,/
CN1CCN(C(=O)c2ccc(-n3cccc3)cc2)CC1,8,34*,1,0,-17,23,0,-16
CN1CCN(C(=O)/C=C/c2cccc(Cl)c2)CC1,4,46*,26,-2,19,10,-1,-5
N#Cc1ccc2[nH]cc(C3c4cc(F)ccc4C=C(c4ccsc4)N3c3ccc(C#CCCO)cc3)c2c1 (stereo not drawn),/,-1,/,-6,/,/,/,/
COc1ccc(Nc2ccc(Nc3ccc(OC)cc3)nn2)cc1,6,69*,5,-6,13,31,1,-10
O=C1/C(=C/c2cccc([N+](=O)[O-])c2)CCc2ccccc21,18,-71,-6,15,23,/,/,/
O=C(c1cc2ccccc2o1)N1CCN(Cc2ccc3c(c2)OCO3)CC1,10,70*,-1,-2,6,37,1,6
CC(C)CCN(C(=O)C1CCCC1)c1c(N)n(Cc2ccccc2)c(=O)[nH]c1=O,-1,-8,-1,5,10,/,/,/
CCN1/C(=C2\C(=O)N(C)C(=S)N2C)C=Cc2ccccc21,20,-4,-5,4,12,/,/,/
O=C(/C=C/c1ccccc1)N1CCN(CC(O)COc2ccccc2)CC1 (stereo not drawn),3,82*,-5,7,3,54*,-2,-10
CCOc1ccc2nc(COC(=O)c3ccncc3)c(C(=O)c3ccccc3)[n+]([O-])c2c1,12,45*,-3,2,9,16,-2,-7
COc1cc(C2OC(=O)C3C(c4ccc(OC(C)=O)c(OC)c4)OC(=O)C23)ccc1OC(C)=O (stereo not drawn),-6,62*,-3,6,5,-3,-1,-10
